Assay results published in PubChem BioAssay.
Active and inactive are the calls of the source.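 Rule for the calls, unless noted: active = compounds giving at least 50% inhibition in the cell-based MKP-3 phosphatase rescue imaging test; inactive = the rest.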

Legend:
[1] = inhibitors of TNFa-induced NFkB p65 translocation, primary screen, imaging, HUVEC, MLSMR starter and 10KST1 sets (AID 438;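 active = inhibition above 20% together with a positive visual image hit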;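 note: compound added about 3h40 before a 20 min TNFalpha stimulation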;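 for inhibition: signal is the nuclear over cytoplasmic p65 intensity ratio per well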); settings: HUVEC TNFa-induced p65 nuclear translocation; cell count: measured here: nuclei count (cytotoxicity indicator), at 2.08 µM; inhibition: at 2 µM, stronger effect = higher value, 0% TNFa-plus-vehicle, 100% no-TNFa wells
[2] = endothelial E-selectin expression blockers – imaging, HUVEC, immunofluorescence, MLSMR starter and 10KST1 sets, primary screen (AID 487;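 active = visually confirmed hit in the image check and inhibition above 20%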;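 for inhibition: signal is fraction of cell area covered by stained E-selectin grains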;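 for nuclei count: 100% = median nuclei count of all wells on the same plate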); settings: HUVEC TNFalpha-induced E-selectin immunofluorescence imaging, at 2 µM; inhibition: stronger effect = higher value; nuclei count: measured here: cell number, toxicity
[3] = Primary imaging screen for DUSP6 inhibitors that restore phospho-Erk in transfected HeLa cells, chemical complementation (AID 609); settings: HeLa MKP-3 transfected, phospho-Erk imaging KS statistic, at 10 µM, cells stimulated with TPA for 15 min;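 for inhibition: phospho-Erk level distribution per well compared with pooled transfected vehicle control wells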
[4] = biological target: Dual specificity protein phosphatase 6 (Homo sapiens) (UniProt Q16828); assay: as above; settings: HeLa MKP-3 transfected, phospho-Erk imaging KS statistic; at 10 µM; stronger effect = higher value; cells stimulated with TPA for 15 min
Chain of Dual specificity protein phosphatase 6 (Homo sapiens) (Q16828 whole entry, looked up): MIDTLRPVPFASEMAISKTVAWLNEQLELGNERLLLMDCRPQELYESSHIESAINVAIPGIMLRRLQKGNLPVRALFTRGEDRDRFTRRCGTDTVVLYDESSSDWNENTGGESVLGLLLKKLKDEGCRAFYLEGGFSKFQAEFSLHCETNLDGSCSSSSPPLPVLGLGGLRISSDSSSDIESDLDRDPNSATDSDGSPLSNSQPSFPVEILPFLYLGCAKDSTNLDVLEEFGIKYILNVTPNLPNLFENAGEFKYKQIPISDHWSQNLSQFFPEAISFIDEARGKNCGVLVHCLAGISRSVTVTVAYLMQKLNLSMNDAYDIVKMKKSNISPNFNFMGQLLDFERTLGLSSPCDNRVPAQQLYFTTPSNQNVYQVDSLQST

[5] = biological target: Voltage-gated potassium channel subunit beta-2 (Rattus norvegicus) (UniProt P62483); assay: inhibitors of rat Kvbeta2 reductase activity – biochemical, NADPH fluorescence, primary screen (AID 622;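 active = fluorescence slope higher than the sample average by over 3 SD, cut at about -0.22 in these data, passing the limit was not always enough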;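 note: slope of raw intensity against log time taken from 70 to 1610 s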); settings: recombinant KvBeta, 4-cyanobenzaldehyde reduction, at 10 µM, stronger effect = higher value
Chain of Voltage-gated potassium channel subunit beta-2 (Rattus norvegicus) (P62483 whole entry, looked up): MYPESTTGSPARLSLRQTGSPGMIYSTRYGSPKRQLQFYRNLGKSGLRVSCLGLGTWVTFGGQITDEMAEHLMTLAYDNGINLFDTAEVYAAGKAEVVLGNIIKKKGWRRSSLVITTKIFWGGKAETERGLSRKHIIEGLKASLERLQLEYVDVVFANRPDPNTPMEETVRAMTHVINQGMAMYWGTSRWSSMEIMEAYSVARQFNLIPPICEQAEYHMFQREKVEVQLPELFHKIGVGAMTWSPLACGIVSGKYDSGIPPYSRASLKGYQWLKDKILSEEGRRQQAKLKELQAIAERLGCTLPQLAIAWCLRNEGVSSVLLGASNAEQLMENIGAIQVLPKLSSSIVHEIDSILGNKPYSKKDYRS

[6] = biological target: Voltage-gated potassium channel subunit beta-2 (Rattus norvegicus) (UniProt P62483); assay: enhancers of rat Kvbeta2 NADPH turnover – biochemical, NADPH fluorescence, primary screen (AID 623;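 active = NADPH fluorescence slope more negative than the mean of all samples by about 3 SD, 99.7% confidence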;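 note: fluorescence intensity change per second fitted from 20 to 320 s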); settings: Recombinant KvBeta, NADPH fluorescence decrease slope, 10 min; at 10 µM; stronger effect = lower value
[7] = biological target: Alpha-2C adrenergic receptor (Homo sapiens) (UniProt P18825); assay: compounds altering alpha2C-coupled GIRK flux – cell-based, HEK293 alpha2C/GIRK1/2, thallium flux, primary screen (AID 624;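 active = fluorescence slope after compound addition differing from the mean of all screened samples at 99.7% confidence, in either direction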;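 note: slope of fluorescence ratio to pre-addition baseline per second over 15 to 24 s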); settings: thallium flux BTC fluorescence, at 10 µM, actives lie on both sides
Chain of Alpha-2C adrenergic receptor (Homo sapiens) (P18825 whole entry, looked up): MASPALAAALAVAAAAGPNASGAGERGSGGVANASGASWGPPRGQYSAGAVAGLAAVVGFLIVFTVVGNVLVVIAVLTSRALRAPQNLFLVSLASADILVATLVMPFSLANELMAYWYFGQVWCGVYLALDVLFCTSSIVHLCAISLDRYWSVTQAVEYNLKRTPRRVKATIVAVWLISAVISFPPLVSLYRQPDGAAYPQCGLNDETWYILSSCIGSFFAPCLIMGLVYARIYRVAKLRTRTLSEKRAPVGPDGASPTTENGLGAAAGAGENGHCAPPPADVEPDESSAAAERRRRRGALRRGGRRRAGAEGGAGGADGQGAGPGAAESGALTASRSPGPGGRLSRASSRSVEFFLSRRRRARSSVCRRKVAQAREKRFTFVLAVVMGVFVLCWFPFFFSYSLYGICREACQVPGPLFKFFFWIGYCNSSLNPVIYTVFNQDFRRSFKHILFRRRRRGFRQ

[8] = inhibitors of larval lipid processing in zebrafish, primary screen, whole organism, PED6 fluorescence, gall bladder and intestine (AID 686;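 active = a full or partial loss of lipid-probe fluorescence in the fish gall bladder, intestine or both, judged by eye; inactive = no fluorescence loss, or compound toxic to the fish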;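 note: larvae 5 to 7 days old with five fish per well; signal comes from phospholipase A2 cleavage of quenched PED6 carried via bile; overnight exposure to compound and PED6 before scoring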); settings: Zebrafish larvae PED6 lipid processing, fluorescence scoring; screened at 20 µM (by protocol)
Summary of the method: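 Test system – live zebrafish larvae aged 5-7 days, whole organism · Buffer or medium – E3 fish medium · Reagent – quenched phospholipase substrate PED6, 100 nM final, ingested by larvae · Doses – 20 µM single dose · Incubation – overnight compound and PED6 incubation · Technique – visual fluorescence microscopy scoring of gall bladder, gut · Read-out basis – visual per-well fluorescence inhibition score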

[9] = loss of swimming-algae plug formation – whole organism, Chlamydomonas reinhardtii, WT vs cilia-less mutant, absorbance, 96-well, primary screen (AID 463189;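 active = inhibition at or above 50% relative to wild type and mutant plate controls; inactive = inhibition below 50%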;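 note: 0% = wild type cc124 cells in DMSO and 100% = ciliumless bld1 mutant cells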); settings: Chlamydomonas reinhardtii gravitaxis, OD600 absorbance, 2 days; at 10 µM; stronger effect = higher value
[10] = measured here: cell density z-score
[11] = measured here: nuclear c-Myc green intensity z-score
[12] = measured here: nuclear pErk red intensity z-score, stronger effect = higher value

CCOC(=O)CSc1nc(C)c(C(C)=O)cc1C#N
cell count [1]: 623 | inhibition [1]: -18.6% (inactive) | inhibition [2]: -0.7% (inactive) | nuclei count [2]: 147% | z-score [3, 10]: -0.31 | z-score [3, 11]: -1.06 | z-score [3, 12]: -1.5 | inhibition [4]: -0.624% (inactive) | fluorescence slope [5]: -0.403 (inactive) | NADPH fluorescence slope [6]: -1.7e-05 (inactive) | slope [7]: 0.00581 (inactive) | outcome [8]: inactive | inhibition [9]: 43.9% (inactive)

CCOc1ccc(C2/C(=C(/O)c3ccc(F)cc3)C(=O)C(=O)N2CCCN(C)C)cc1 (stereo not given)
cell count [1]: 564 | inhibition [1]: -4.5% (inactive) | inhibition [2]: -17% (inactive) | nuclei count [2]: 186% | z-score [3, 10]: -0.359 | z-score [3, 11]: 0.0868 | z-score [3, 12]: -0.309 | inhibition [4]: -1.12% (inactive) | fluorescence slope [5]: -0.388 (inactive) | NADPH fluorescence slope [6]: -3e-05 (inactive) | slope [7]: 0.00504 (inactive) | outcome [8]: inactive | inhibition [9]: -0.349% (inactive)

COC(=O)C1=C(C)N=C2SC(C)C(=O)N2C1c1cccc(F)c1 (stereo not given)
cell count [1]: 346 | inhibition [1]: -0.4% (inactive) | inhibition [2]: -96.3% (inactive) | nuclei count [2]: 129% | z-score [3, 10]: 0.762 | z-score [3, 11]: -0.181 | z-score [3, 12]: -0.313 | inhibition [4]: 12.3% (inactive) | fluorescence slope [5]: -0.485 (inactive) | NADPH fluorescence slope [6]: -4.6e-05 (inactive) | slope [7]: 0.00444 (inactive) | outcome [8]: inactive | inhibition [9]: -8.16% (inactive)

Clc1ccc2[nH]c3c(NCCCN4CCOCC4)ncnc3c2c1
cell count [1]: 471 | inhibition [1]: -7.1% (inactive) | inhibition [2]: -31.4% (inactive) | nuclei count [2]: 102% | z-score [3, 10]: -0.293 | z-score [3, 11]: -0.352 | z-score [3, 12]: 1.38 | inhibition [4]: -13.3% (inactive) | fluorescence slope [5]: -0.52 (inactive) | NADPH fluorescence slope [6]: 6.4e-06 (inactive) | slope [7]: 0.00501 (inactive) | outcome [8]: inactive | inhibition [9]: -7.19% (inactive)

CCOc1ccc(C2C(C(=O)c3ccc(C)o3)=C(O)C(=O)N2CCCN(CC)CC)cc1 (stereo not given)
cell count [1]: 518 | inhibition [1]: -20.5% (inactive) | inhibition [2]: -72.6% (inactive) | nuclei count [2]: 151% | z-score [3, 10]: 1.15 | z-score [3, 11]: -0.0565 | z-score [3, 12]: 0.452 | inhibition [4]: -2.47% (inactive) | fluorescence slope [5]: -0.509 (inactive) | NADPH fluorescence slope [6]: -3.9e-05 (inactive) | slope [7]: 0.00538 (inactive) | outcome [8]: inactive | inhibition [9]: 0.749% (inactive)

CCOC(=O)c1[nH]c2ccc(OC)cc2c1NC(=O)CN1CCN(c2ccccn2)CC1
cell count [1]: 551 | inhibition [1]: -8.8% (inactive) | inhibition [2]: -2.8% (inactive) | nuclei count [2]: 157% | z-score [3, 10]: -0.126 | z-score [3, 11]: 0.554 | z-score [3, 12]: 1.04 | inhibition [4]: -14% (inactive) | fluorescence slope [5]: -0.16 (inactive) | NADPH fluorescence slope [6]: 2.2e-06 (inactive) | slope [7]: 0.00466 (inactive) | outcome [8]: inactive | inhibition [9]: -9.68% (inactive)

ONC(=Nc1ccccc1)C(=Nc1ccccc1)NO
cell count [1]: 348 | inhibition [1]: -0.3% (inactive) | inhibition [2]: -28.3% (inactive) | nuclei count [2]: 100% | z-score [3, 10]: 1.37 | z-score [3, 11]: 1.46 | z-score [3, 12]: 0.663 | inhibition [4]: 17% (inactive) | fluorescence slope [5]: -0.542 (inactive) | NADPH fluorescence slope [6]: -6e-05 (inactive) | slope [7]: 0.00535 (inactive) | outcome [8]: inactive | inhibition [9]: 25.5% (inactive)

CC1CN(C2CCN(C(=O)COc3ccccc3)CC2)CC(C)O1 (stereo not given)
cell count [1]: 357 | inhibition [1]: -12.6% (inactive) | inhibition [2]: -160% (inactive) | nuclei count [2]: 111% | z-score [3, 10]: -0.694 | z-score [3, 11]: 1.72 | z-score [3, 12]: -2.62 | inhibition [4]: 1.75% (inactive) | fluorescence slope [5]: -0.455 (inactive) | NADPH fluorescence slope [6]: -1.3e-05 (inactive) | slope [7]: 0.00556 (inactive) | outcome [8]: inactive | inhibition [9]: -3.28% (inactive)

CCOC(=O)c1ccc(NC(=O)CCC(CC)C(=O)O)cc1 (stereo not given)
cell count [1]: 402 | inhibition [1]: -23.7% (inactive) | inhibition [2]: -228% (inactive) | nuclei count [2]: 167% | z-score [3, 10]: 1.04 | z-score [3, 11]: -1.56 | z-score [3, 12]: -0.382 | inhibition [4]: 27.7% (inactive) | fluorescence slope [5]: -0.349 (inactive) | NADPH fluorescence slope [6]: -9.3e-06 (inactive) | slope [7]: 0.00545 (inactive) | outcome [8]: inactive | inhibition [9]: -1.41% (inactive)

C=CCn1cnc2c(c1=O)c1nc3ccccc3nc1n2-c1ccc(Cl)cc1
cell count [1]: 479 | inhibition [1]: -0.2% (inactive) | inhibition [2]: -57.8% (inactive) | nuclei count [2]: 97.9% | z-score [3, 10]: 0.198 | z-score [3, 11]: -0.115 | z-score [3, 12]: -0.677 | inhibition [4]: 3.5% (inactive) | fluorescence slope [5]: -0.489 (inactive) | NADPH fluorescence slope [6]: -1.8e-05 (inactive) | slope [7]: 0.00468 (inactive) | outcome [8]: inactive | inhibition [9]: 22.7% (inactive)
